Data on 5 compounds can be found in publication PMC7048954 (Drug Design, Development and Therapy, 2020).

As a reminder, the inhibition is the drop in the measured response relative to a control, in per cent.

Data set [1] relates to NS3 protease. Conditions: compared with bilirubin; cited from earlier work.
The subject of data set [2] is Huh 5.15 replicon cells. The experiment in a line: MTT assay of cellular viability and proliferation. It counts as cell-based, human. The method in brief: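 Replicon cells were seeded semi-confluent, attached overnight, then given compound at 10 or 20 μM or vehicle, in triplicate or quadruplicate. MTT was added at 24 and 48 h and absorbance read at 570 nm. Blanks containing vehicle plus compound were subtracted, and viable cells were expressed relative to vehicle controls.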
Background: Tetrazolium dyes change colour on reduction, which living cells bring about.

Data set [3] deals with HCV replicon (Huh 5.15NS, sub-genomic HCV RNA genotype 1b). As to the kind of experiment: HCV RNA replication in replicon cells, real-time RT-PCR. The conditions noted are these: Hepatitis C virus, GETYPE1B, read-out: inhibition in replicon assays. The data set is classed as cell-based. The method in brief: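 Huh 5.15NS cells carrying subgenomic genotype 1b HCV RNA were seeded, left to attach overnight and treated in log phase for 48 h with compound (DMSO stock diluted into medium) or vehicle. Total RNA was extracted with Trizol and DNase-treated, then HCV RNA was measured by SYBR green real-time RT-PCR using ΔCT against GAPDH. EC50 came from sigmoidal regression, with 3–5 determinations per point and a known NS3-4A inhibitor as positive control.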

The target of data set [4] is NS3-4A protease V36M mutant (Hepatitis C virus genotype 1b, UniProt P26663, V1062M). The experiment in a line: Mutant recombinant NS3-4A protease fluorometric assay, V36M. The data set is classed as biochemical, HCV. The conditions noted are these: V36M vs WT. The method in brief:
(§1)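 Recombinant wild-type and mutant NS3-4A proteases were run side by side in a SensoLyte FRET assay across a range of compound concentrations. Excitation/emission of 591/622, 490/520 or 340/490 nm was chosen empirically for each compound, and parallel compound-only wells corrected for autofluorescence. Compound came from DMSO stock diluted into assay buffer, with vehicle controls.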

The target of data set [5] is HCV NS3-4A protease genotype 1B (Hepatitis C virus genotype 1b, UniProt P26663). As to the kind of experiment: Recombinant NS3-4A protease FRET assay. The data set is classed as biochemical. The conditions noted are these: compared with biliverdin.
The test system of data set [6] is HCV proteins NS3-4A and core. The experiment in a line: Western blot for HCV proteins in infected Huh 7.5 cells and Huh 5.15NS replicons. It counts as cell-based. The conditions noted are these: MPP 10 µM; J6/JFH infected Huh 7.5 cells 48 hrs, Huh 5.15NS replicons 24 hrs. Summed up:
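Cells in log phase were treated with compound, then lysed. HCV proteins were detected by Western blot with anti-NS3-4A antibodies and enhanced chemiluminescence.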
On the technique in general: In western blotting, separated proteins are transferred to a membrane and probed.

Data set [7] deals with NS3-4A protease T54A mutant (Hepatitis C virus genotype 1b, UniProt P26663, T1080A). As to the kind of experiment: Mutant recombinant NS3-4A protease fluorometric assay, T54A. The data set is classed as biochemical, HCV. The conditions noted are these: T54A vs WT. Summed up:
as §1

The target of data set [8] is NS3-4A protease A156T mutant (Hepatitis C virus genotype 1b, UniProt P26663, A1182T). As to the kind of experiment: Mutant recombinant NS3-4A protease fluorometric assay, A156T. The data set is classed as biochemical, HCV. Conditions: A156T vs WT. Summed up:
as §1

Data set [9] deals with NS3 protease. The conditions noted are these: less effective for genotype 3; cited from earlier work.

Each structure is given as a SMILES string.

In the case of `C=CC1=C(C)/C(=C/C2=NC(=C\c3[nH]c(/C=C4\NC(=O)C(C)=C4C=C)c(C)c3CCC(=O)O)/C(CCC(=O)O)=C2C)NC1=O` [BV, biliverdin], in data set [1], the “IC50 for NS3 protease, fold less than BR” value is given as 30 fold.

On to `CC(C)(C)OC(=O)N[C@H]1CCCCC/C=C\[C@@H]2C[C@@]2(C(=O)NS(=O)(=O)C2CC2)NC(=O)[C@@H]2C[C@@H](OC(=O)N3Cc4cccc(F)c4C3)CN2C1=O` [Danoprevir, reference compound], for which, in [2] (24 or 48 hrs, concentrations equivalent or in excess of EC50), the “effects on viable cells” value is “little if any effects”. Further, the inhibition at 0.01 µM in data set [3] is 80 to 90%.

As for `C=CC1=C(C)c2cc3[n-]c(cc4[n-]c(cc5nc(cc1n2)C(C)=C5C=C)c(C)c4CCC(=O)O)c(CCC(=O)O)c3C.[Fe+2]` [FePP, Iron protoporphyrin], the “reduction of viable cells” value in [2] (10 or 20 μM, by 48 hrs) is 12–19%.

As to `C=CC1=C(C)C2=Cc3c(C=C)c(C)c4[n]3[Zn][n]3c(c(C)c(CCC(=O)O)c3=CC3=NC(=C4)C(C)=C3CCC(=O)O)=CC1=N2` [ZnPP, Zn protoporphyrin], the “inhibition of mutant protease compared to wild-type enzyme” value in data set [4], in [7] and in data set [8] was “same fidelity as the wild-type enzyme” each time. Moreover, in data set [5], the “Ki, fold stronger than biliverdin” value is listed as 10–20 fold. Also, the “reduction of the amount of viable cells” value in data set [2] (10 or 20 μM, 24 and 48 hrs intervals) was 40–50%. In addition, in data set [6], the “expression of HCV proteins NS3-4A and core (Western blot)” value is “decreased expression”.

Turning to `C=C[C@@H]1C[C@]1(NC(=O)[C@@H]1C[C@@H]2CN1C(=O)[C@H](C(C)(C)C)NC(=O)O[C@@H]1C[C@H]1CCCCCc1nc3ccc(OC)cc3nc1O2)C(=O)NS(=O)(=O)C1CC1` [grazoprevir], the “difference in Ki, genotype 3 as compared to genotype 1” value in data set [9] is listed as 90 fold.
